The nature of experiment [1]: Cytotoxicity against human KBVIN cells. The format is functional. The following applies: read-out: ED50 (the source's name). The method in brief: (§1)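 Human tumour cell lines DU145, A549, KB and multidrug-resistant KB-VIN were exposed to the quassinoids, with paclitaxel as reference. ED50 was the mean concentration giving 50% effect under the defined assay condition, reported in µM.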

The next experiment deals with DU-145. Briefly: Cytotoxicity against human DU145 cells. In kind it is functional. The following applies: read-out: ED50 (the source's name). The method in brief: as §1
For a further experiment, the system named is A549. Description: Cytotoxicity against human A549 cells. In kind it is functional. Particulars: read-out: ED50 (the source's name). The method in brief:
as §1

For the next experiment, the system named is KB. Briefly: Cytotoxicity against human KB cells. The format is functional. The following applies: read-out: ED50 (the source's name). The method in brief:
as §1

A short description of experiment [2]: Growth inhibition of human KBVIN cells at 10 ug/ml. The following applies: read-out: GI. The format is functional.
In experiment [3] the test system is Mus musculus. Briefly: Reduction of mammary gland ductal branching in […]/p53-deficient C57BL/6/129/Sv mouse model at 0.1 mg/kg, ip daily for 7 days measured post last dose by immunohistochemistry. In kind it is functional. The method in brief:
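Three-month-old Brca1/p53 conditional mutant mice (Cre, mixed C57BL/6 and 129/Sv background) given […] daily for 7 days. Dose is drawn from a 1 mg/mL DMSO stock, 10 µL mixed with 30 µL 40% PEG and 60 µL 0.9% NaCl at dosing. Controls get vehicle. Fourth-pair glands are whole-mounted, Carnoy-fixed 3 h and carmine alum-stained overnight. Branching points are counted relative to vehicle, two-tailed t-test.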

Experiment [4] has as its system Mus musculus. Description: Reduction of mammary gland ductal branching in […]/p53-deficient C57BL/6/129/Sv mouse model at 0.1 mg/kg, ip daily for 5 days measured post last dose by immunohistochemistry. In kind it is functional, organism-based. Details: dose 0.1 mg/kg. The method in brief: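 Three-month-old Brca1/p53 conditional mutant mice (mixed C57BL/6 and 129/Sv background) dosed i.p. daily for 5 days, with vehicle controls. Fourth-pair mammary glands are whole-mounted, fixed in Carnoy's 3 h and stained overnight with carmine alum. Ductal branching points are scored against vehicle-treated mice, significance by two-tailed t-test.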

The subject of experiment [5] is MCF7. Description: Cytotoxicity against human MCF7 cells. In kind it is functional, cell-based.
For the next experiment, the system named is MDA-MB-468. Description: Cytotoxicity against human MDA-MB-468 cells. The format is functional, cell-based.
For experiment [6], the system named is MCF7. Briefly: Cytotoxicity against human MCF7 cells overexpressing HER2. The format is functional, cell-based.
A short description of experiment [7]: Cytotoxicity against human HeyA8 cells. The format is functional, cell-based. Particulars: HEY A8.
Experiment [8] is described as follows: Cytotoxicity against human HOC7 cells. The format is functional, cell-based.
The test system of a further experiment is SK-BR-3. Description: Cytotoxicity against human SK-BR-3 cells. In kind it is functional, cell-based.
Another experiment relates to BT-474. Description: Cytotoxicity against human BT474 cells. The format is functional, cell-based.
The nature of experiment [9]: Cytotoxicity against human MSPC1 cells. The format is functional, cell-based.
In a further experiment the test system is MDA-MB-231. Briefly: Cytotoxicity against human MDA-MB-231 cells. In kind it is functional, cell-based.
A short description of experiment [10]: Cytotoxicity against human 2774-C10 cells. The format is functional, cell-based.

≈ marks a conversion by molar mass, not a printed value. Calls of active or inactive are those of the source.

As for `CC[C@@](C)(OC(C)=O)C(=O)O[C@H]1C(=O)O[C@@H]2C[C@H]3C(C)=CC(=O)[C@@H](O)[C@]3(C)[C@H]3[C@@]4(O)OC[C@]32[C@@H]1[C@@H](C)[C@H]4O`, the EC50 in experiment [1] turned out to be 440 nM; in the experiment on DU-145, 70 nM; in the experiment on A549 it was 70 nM; in the experiment on KB, 70 nM.
`CC[C@](C)(OC(C)=O)C(=O)O[C@H]1C(=O)O[C@@H]2C[C@H]3C(C)=C[C@H](O)[C@@H](O)[C@]3(C)[C@H]3[C@@]4(O)OC[C@]32[C@@H]1[C@@H](C)[C@H]4O`: in experiment [2], the inhibition of growth at 10 µg/mL was below 50%. In addition, the EC50 in the experiment with DU-145 is 830 nM; in the experiment with A549, 3600 nM; in the experiment with KB, 670 nM.
Take `COC(=O)[C@@]12OC[C@]34[C@H]([C@@H](O)[C@@H]1O)[C@@]1(C)CC(=O)C(O)=C(C)[C@@H]1C[C@H]3OC(=O)[C@H](OC(=O)/C=C(\C)C(C)C)[C@@H]24`: the inhibition entry in the experiment on Mus musculus [3] and with Mus musculus [4] was “Active” in each case.
Broadly, the IC50 is the midpoint of a concentration-inhibition curve. A low value points to inhibition by little substance. `CC[C@](C)(OC(C)=O)C(=O)O[C@H]1C(=O)O[C@@H]2C[C@H]3C(C)=CC(=O)[C@@H](O)[C@]3(C)[C@H]3[C@@]4(O)OC[C@]32[C@@H]1[C@@H](C)[C@H]4O` [2'-ACETOXY-GLAUCARUBINONE]: the half-maximal inhibitory concentration (IC50) in the experiment on MCF7 [5] is 8.13 µg/mL (≈ 15.2 µM); in the experiment with MDA-MB-468, 0.016 µg/mL (≈ 0.0298 µM); in the experiment on MCF7 [6], 0.013 µg/mL (≈ 0.0242 µM); in experiment [7], below 0.01 µg/mL; in [8], below 0.01 µg/mL; with SK-BR-3, 0.014 µg/mL (≈ 0.0261 µM). The IC50 in the experiment on BT-474 is 28.4 µg/mL (≈ 52.9 µM); in experiment [9] it was below 0.01 µg/mL; with MDA-MB-231, 0.077 µg/mL (≈ 0.144 µM); in [10], below 0.01 µg/mL. Also, the EC50 came to 420 nM in experiment [1], 40 nM in the experiment with DU-145, 60 nM with A549 and 50 nM in the experiment on KB.
On to `CCC(C)C(=O)O[C@H]1C(=O)O[C@@H]2C[C@H]3C(C)=CC(=O)[C@@H](O)[C@]3(C)[C@H]3[C@]4(O)OC[C@]32[C@@H]1[C@@H](C)[C@H]4O` (stereo not given in full) [AILANTHINONE], for which the EC50 in experiment [1] is 370 nM; with DU-145 it was 90 nM; in the experiment on A549, 130 nM; with KB it was 180 nM.
For `CCC(C)C(=O)O[C@H]1C(=O)O[C@@H]2C[C@H]3C(C)=C[C@H](O)[C@@H](O)[C@]3(C)[C@H]3[C@@]4(O)OC[C@]32[C@@H]1[C@@H](C)[C@H]4O` (stereo not given in full) [EXCELSIN], in experiment [2], the inhibition of growth at 10 µg/mL is below 50%. In addition, the EC50 turned out to be 4700 nM in the experiment with DU-145, 16000 nM in the experiment with A549 and 4300 nM with KB.
For the compound `CC[C@](C)(O)C(=O)O[C@H]1C(=O)O[C@@H]2C[C@H]3C(C)=CC(=O)[C@@H](O)[C@]3(C)[C@H]3[C@@]4(O)OC[C@]32[C@@H]1[C@@H](C)[C@H]4O` [GLAUCARUBINONE], the EC50 in [1] is 1240 nM; in the experiment with DU-145, 470 nM; in the experiment on A549, 880 nM; in the experiment with KB it was 440 nM.
Take `CC(=O)O[C@H]1C(=O)[C@@]2(C)[C@H]([C@H](OC(=O)c3ccccc3)[C@]3(O)C[C@H](OC(=O)[C@H](O)[C@@H](NC(=O)c4ccccc4)c4ccccc4)C(C)=C1C3(C)C)[C@]1(OC(C)=O)CO[C@@H]1C[C@@H]2O` [PACLITAXEL]: the EC50 was above 1000 nM in [1], 3 nM with DU-145, 8 nM in the experiment on A549 and 7 nM in the experiment with KB.

Values taken from ChEMBL document CHEMBL1221399, “Antitumor Agents. 282. 2'-(R)-O-acetylglaucarubinone, a quassinoid from Odyendyea gabonensis as a potential anti-breast and anti-ovarian cancer agent” (J Nat Prod, 2010).
